Results from ChEMBL document CHEMBL4152343, “Design, Synthesis, and Pharmacological Evaluation of Second-Generation Tetrahydroisoquinoline-Based CXCR4 Antagonists with Favorable ADME Properties” (J Med Chem, 2018).

Experiments:
[1] = target: Muscarinic acetylcholine receptor; experiment: Antagonist activity at mAChR in human CCRF-CEM cells assessed as inhibition of acetylcholine-induced calcium release preincubated for 25 mins followed by acetylcholine stimulation and measured for 90 secs by calcium flux assay; format: functional, cell-based
Summary of the method: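 Endogenous muscarinic receptors in CCRF-CEM cells (HBSS/HEPES/BSA buffer, 40,000 cells/well, dye-loaded 30 min at 37°C). Calcium flux recorded 90 s by FDSS. IC50 by 4-parameter logistic fit against an internal control compound; duplicate wells, single experiment.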

[2] = Metabolic stability in mouse liver microsomes assessed as parent compound remaining after 10 mins by LC-MS/MS analysis; format: ADME, microsome; conditions: read-out: Stability
Summary of the method: (§1)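 Compound depletion measured by LC/MS/MS after 10 min at 37 °C in liver microsome preparations (CYP450 and other NADP-dependent enzymes). Values are % of compound remaining; duplicates in a single experiment.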

[3] = Permeability of compound at pH 7.4 by PAMPA; format: ADME; conditions: read-out: permeability
Summary of the method: (§2)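 Compound from 10 mM DMSO stock diluted 1:100 to 100 µM (1% DMSO) in pH 7.4 or pH 5.5 donor buffer, then filtered. Lipid-coated filter membrane with pH 7.4 acceptor buffer; incubated 4 h at room temperature. UV plate reading gives Pc. Duplicates in two independent experiments unless noted.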

[4] = target: Cytochrome P450 2D6 (Homo sapiens, UniProt P10635); experiment: Inhibition of recombinant human CYP2D6 expressed in insect cells microsomes using AMMC as substrate preincubated for 30 mins followed by NADP addition and measured after 45 mins by fluorescence analysis; format: ADME
Cytochrome P450 2D6, sequence (P10635 whole entry): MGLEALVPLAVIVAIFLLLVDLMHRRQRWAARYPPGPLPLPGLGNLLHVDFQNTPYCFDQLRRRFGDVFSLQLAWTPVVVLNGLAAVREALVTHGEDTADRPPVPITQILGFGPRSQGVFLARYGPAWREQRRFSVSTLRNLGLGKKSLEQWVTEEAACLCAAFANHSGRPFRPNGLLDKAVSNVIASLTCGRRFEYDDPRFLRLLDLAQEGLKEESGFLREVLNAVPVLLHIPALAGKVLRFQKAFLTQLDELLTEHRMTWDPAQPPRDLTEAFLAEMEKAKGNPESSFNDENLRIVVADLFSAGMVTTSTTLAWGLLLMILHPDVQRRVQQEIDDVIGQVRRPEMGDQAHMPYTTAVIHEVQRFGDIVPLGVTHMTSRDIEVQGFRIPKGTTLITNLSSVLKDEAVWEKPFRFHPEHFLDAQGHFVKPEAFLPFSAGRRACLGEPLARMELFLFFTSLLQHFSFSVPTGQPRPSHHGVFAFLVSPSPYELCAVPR

[5] = target: T1, C-X-C chemokine receptor type 4 (Homo sapiens, UniProt P61073); experiment: Agonist activity at CXCR4 in human CCRF-CEM cells assessed as induction of calcium release incubated for 25 mins by calcium flux assay; format: functional, cell-based
T1 sequence (P61073 whole entry): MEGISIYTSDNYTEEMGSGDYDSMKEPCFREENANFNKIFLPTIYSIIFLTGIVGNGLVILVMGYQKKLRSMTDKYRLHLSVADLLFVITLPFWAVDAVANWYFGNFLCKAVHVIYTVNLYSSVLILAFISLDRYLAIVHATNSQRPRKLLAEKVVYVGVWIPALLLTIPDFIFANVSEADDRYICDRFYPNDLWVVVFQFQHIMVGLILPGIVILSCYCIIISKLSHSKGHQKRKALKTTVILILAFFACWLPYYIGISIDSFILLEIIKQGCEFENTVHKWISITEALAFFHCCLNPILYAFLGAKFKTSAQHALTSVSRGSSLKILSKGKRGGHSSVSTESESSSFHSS
Summary of the method: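 CCRF-CEM T lymphoblasts (endogenous CXCR4) in HBSS/20 mM HEPES/0.1% fatty-acid-free BSA, 40,000 cells/well, dye-loaded 30 min at 37°C, then 15 min at room temperature. Compounds added at final 25,000–0.423 nM (0.5% DMSO) and calcium flux read by FDSS for 90 s.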

[6] = target: T1, C-X-C chemokine receptor type 4; experiment: Antagonist activity at CXCR4 in human CCRF-CEM cells assessed as inhibition of SDF-1alpha-induced calcium release preincubated for 25 mins followed by SDF-1alpha stimulation and measured for 90 secs by calcium flux assay; format: functional, cell-based
[7] = target: Cytochrome P450 3A4 (Homo sapiens, UniProt P08684); experiment: Inhibition of human CYP3A4; format: ADME
Cytochrome P450 3A4, sequence (P08684 whole entry): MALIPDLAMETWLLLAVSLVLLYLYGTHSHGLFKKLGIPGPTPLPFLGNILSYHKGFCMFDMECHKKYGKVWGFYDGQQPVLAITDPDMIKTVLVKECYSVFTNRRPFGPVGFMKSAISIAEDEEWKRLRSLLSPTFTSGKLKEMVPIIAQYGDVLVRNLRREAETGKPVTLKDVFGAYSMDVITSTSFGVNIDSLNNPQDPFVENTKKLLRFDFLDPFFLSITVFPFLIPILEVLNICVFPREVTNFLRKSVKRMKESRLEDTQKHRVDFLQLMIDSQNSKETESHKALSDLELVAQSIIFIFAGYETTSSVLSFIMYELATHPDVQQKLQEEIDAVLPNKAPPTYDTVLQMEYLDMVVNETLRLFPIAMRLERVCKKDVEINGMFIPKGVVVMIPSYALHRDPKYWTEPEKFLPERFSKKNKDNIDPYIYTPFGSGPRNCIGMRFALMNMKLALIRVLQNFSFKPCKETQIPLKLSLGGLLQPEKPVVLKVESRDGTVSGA

[8] = Metabolic stability in human liver microsomes assessed as parent compound remaining after 10 mins by LC-MS/MS analysis; format: ADME, microsome; conditions: read-out: Stability; summary of the method: as §1
[9] = Permeability of compound at pH 5.5 by PAMPA; format: ADME; conditions: read-out: permeability; summary of the method: as §2

SMILES | IC50 [1] | remaining at 10 min [2] | Papp [3] | IC50 [4] | EC50 [5] | IC50 [6] | IC50 [7] | remaining at 10 min [8] | Papp [9]
CCN(C[C@H]1Cc2c(cccc2N2CCNCC2)CN1)[C@H]1CCCc2cccnc21 | 8.6 µM | 53.8% | 7.5 ×10⁻⁶ cm/s | > 20 µM | > 30 µM | 0.0148 µM | > 20 µM | 79.1% | 
FC1(F)CCC(CN(C[C@H]2Cc3c(cccc3N3CCNCC3)CN2)[C@H]2CCCc3cccnc32)CC1 | > 33.3 µM | 76.6% |  | 8.45 µM | > 30 µM |  | 5.62 µM | 68.6% | 
CN(C[C@H]1Cc2c(cccc2N2CCN(c3cccc(C(F)(F)F)c3)CC2)CN1)[C@H]1CCCc2cccnc21 | 9.25 µM | 72.3% | 14.1 ×10⁻⁶ cm/s | 6.48 µM | > 30 µM | > 16.7 µM | 2.21 µM | 90.3% | 
CN(C[C@H]1Cc2c(cccc2N2CCN(c3ccccn3)CC2)CN1)[C@H]1CCCc2cccnc21 | 1.98 µM | 46.1% |  | 2.52 µM | > 30 µM | 0.0179 µM | 3.16 µM | 27.4% | 12.9 ×10⁻⁶ cm/s
Cc1cccnc1CN(C)C[C@H]1Cc2c(cccc2N2CCNCC2)CN1 | 11.1 µM |  | 19.3 ×10⁻⁶ cm/s | 100 µM | > 30 µM |  | 1.42 µM | 69.2% | 
c1cnc2c(c1)CCC[C@@H]2N(CC1CC1)C[C@H]1Cc2c(cccc2N2CCNCC2)CN1 | 21.6 µM | 88.3% | 8.7 ×10⁻⁶ cm/s | 8.57 µM | > 30 µM |  | > 20 µM | 82.1% | 
CN1Cc2cccc(N3CCNCC3)c2C[C@@H]1CN(C)[C@H]1CCCc2cccnc21 | 26.3 µM | 100% | 0.3 ×10⁻⁶ cm/s | > 20 µM | > 30 µM |  | > 20 µM | 100% | 
OCCN(C[C@H]1Cc2c(cccc2N2CCNCC2)CN1)[C@H]1CCCc2cccnc21 | > 33.3 µM | 60.3% | 1.1 ×10⁻⁶ cm/s | > 20 µM | > 30 µM | 0.195 µM | > 20 µM | 94.4% | 
CN1CCN(c2cccc3c2C[C@H](CN2CCC[C@H]4CCc5cccnc5[C@H]42)NC3)CC1 | > 16.7 µM |  | 32.3 ×10⁻⁶ cm/s | > 20 µM | > 30 µM |  | > 20 µM | 67.8% | 
CN(C[C@@H]1Cc2c(cccc2N2CCNCC2)CN1)[C@H]1CCCc2cccnc21 | 2.1 µM | 54.6% | 0.4 ×10⁻⁶ cm/s | > 20 µM | > 30 µM | 0.313 µM | > 20 µM | 94.2% | 
c1cnc2c(c1)CCC[C@@H]2N(CC1CCCCC1)C[C@H]1Cc2c(cccc2N2CCNCC2)CN1 | > 33.3 µM | 85.6% | 0.9 ×10⁻⁶ cm/s | 5.72 µM | > 30 µM | 0.715 µM | 1.78 µM | 81.6% | 
CCCN(C[C@H]1Cc2c(cccc2N2CCNCC2)CN1)[C@H]1CCCc2cccnc21 | 3.16 µM | 87.4% | 2.65 ×10⁻⁶ cm/s | 12 µM | > 30 µM | 0.0322 µM | > 20 µM | 100% | 
Cc1cnc2c(c1)CCC[C@@H]2N(C)C[C@H]1Cc2c(cccc2N2CCNCC2)CN1 | > 16.7 µM |  | 0.9 ×10⁻⁶ cm/s | > 20 µM | > 30 µM |  | > 20 µM | 100% | 
COCCN(C[C@H]1Cc2c(cccc2N2CCNCC2)CN1)[C@H]1CCCc2cccnc21 | 5.6 µM | 83.7% | 0.1 ×10⁻⁶ cm/s | 14.2 µM | > 30 µM | 0.154 µM | > 20 µM | 90.3% | 
Cc1ccc(CN(C)C[C@H]2Cc3c(cccc3N3CCNCC3)CN2)nc1 | 9.56 µM |  | 22.5 ×10⁻⁶ cm/s | 100 µM | > 30 µM |  | > 20 µM | 76.8% | 
Cc1cnc(CN(C)C[C@H]2Cc3c(cccc3N3CCNCC3)CN2)c(C)c1 | 15.4 µM |  |  | > 20 µM | > 30 µM |  | > 20 µM |  | 
CN1CCN(c2cccc3c2C[C@H](CN(C)[C@H]2CCCc4cccnc42)N(C)C3)CC1 | > 16.7 µM | 41.7% | 36.4 ×10⁻⁶ cm/s | > 20 µM | > 30 µM | 0.171 µM | > 20 µM | 83.3% | 

Further lines, results first:

IC50 [1] | remaining at 10 min [2] | Papp [3] | IC50 [4] | EC50 [5] | IC50 [6] | IC50 [7] | remaining at 10 min [8] | Papp [9] | SMILES
> 16.7 µM | 36.3% |  | > 20 µM | > 30 µM | 0.146 µM | > 20 µM | 100% |  | CN(C[C@H]1Cc2c(cccc2N2C[C@@H]3C[C@H]2CN3)CN1)[C@H]1CCCc2cccnc21
8.34 µM | 91% | 1.6 ×10⁻⁶ cm/s | > 20 µM | > 30 µM | 0.364 µM | > 20 µM | 75% |  | CC(C)N(C[C@H]1Cc2c(cccc2N2CCNCC2)CN1)[C@H]1CCCc2cccnc21
> 16.7 µM | 50.8% | 72.5 ×10⁻⁶ cm/s | > 20 µM | > 30 µM |  | > 20 µM | 83.1% |  | CN(C[C@H]1Cc2c(cccc2N2CCN(C3COC3)CC2)CN1)[C@H]1CCCc2cccnc21
> 33.3 µM | 18.8% | 20.5 ×10⁻⁶ cm/s | > 20 µM | > 30 µM | 0.0138 µM | > 20 µM | 0% |  | CCN1CCN(c2cccc3c2C[C@H](CN(C)[C@H]2CCCc4cccnc42)NC3)CC1
0.887 µM | 35.1% |  | 0.508 µM | > 30 µM | 0.0307 µM | 3.35 µM | 35.5% | 36 ×10⁻⁶ cm/s | CN(C[C@H]1Cc2c(cccc2N2CCN(c3ncccn3)CC2)CN1)[C@H]1CCCc2cccnc21
> 33.3 µM | 85.6% | 3.9 ×10⁻⁶ cm/s | > 20 µM | > 30 µM | 0.061 µM | > 20 µM | 100% |  | C[C@@H]1CN(c2cccc3c2C[C@H](CN(C)[C@H]2CCCc4cccnc42)NC3)C[C@H](C)N1
17.9 µM | 44% |  | > 20 µM | > 30 µM |  | > 20 µM | 100% |  | CN(C[C@H]1Cc2c(cccc2N2CCNC(C)(C)C2)CN1)[C@H]1CCCc2cccnc21
> 16.7 µM | 95.9% |  | > 20 µM | > 30 µM |  | > 20 µM | 100% |  | CN(C[C@H]1Cc2c(cccc2N2C[C@H]3C[C@@H]2CN3)CN1)[C@H]1CCCc2cccnc21
15.1 µM | 39.6% | 14.2 ×10⁻⁶ cm/s | > 20 µM | > 30 µM |  | > 20 µM | 24.6% |  | C[C@@H]1CN(c2cccc3c2C[C@H](CN(C)[C@H]2CCCc4cccnc42)NC3)C[C@H](C)N1C
> 33.3 µM | 17% | 99.6 ×10⁻⁶ cm/s | > 20 µM | > 30 µM |  | > 20 µM | 75.8% |  | CN1CCN(c2cccc3c2C[C@H](CN(C)[C@H]2CCCc4cccnc42)NC3)CC1
> 16.7 µM | 15.1% | 14.3 ×10⁻⁶ cm/s | 8.13 µM | > 30 µM | 0.0169 µM | > 20 µM | 56.6% |  | CC(C)N1CCN(c2cccc3c2C[C@H](CN(C)[C@H]2CCCc4cccnc42)NC3)CC1
> 16.7 µM | 40.1% | 16.7 ×10⁻⁶ cm/s | > 20 µM | > 30 µM |  | > 20 µM | 36.6% |  | CN(C[C@H]1Cc2c(cccc2N2CCN3CCC[C@H]3C2)CN1)[C@H]1CCCc2cccnc21
> 33.3 µM | 7% | 26.5 ×10⁻⁶ cm/s | 6.09 µM | > 30 µM | 0.0235 µM | 4.23 µM | 15.5% |  | CN(C[C@H]1Cc2c(cccc2N2CCN(C3CC3)CC2)CN1)[C@H]1CCCc2cccnc21
